Assay [1] addresses T1, Sterol 24-C-methyltransferase (Yarrowia lipolytica) (UniProt Q6C2D9).
T1 sequence (whole entry): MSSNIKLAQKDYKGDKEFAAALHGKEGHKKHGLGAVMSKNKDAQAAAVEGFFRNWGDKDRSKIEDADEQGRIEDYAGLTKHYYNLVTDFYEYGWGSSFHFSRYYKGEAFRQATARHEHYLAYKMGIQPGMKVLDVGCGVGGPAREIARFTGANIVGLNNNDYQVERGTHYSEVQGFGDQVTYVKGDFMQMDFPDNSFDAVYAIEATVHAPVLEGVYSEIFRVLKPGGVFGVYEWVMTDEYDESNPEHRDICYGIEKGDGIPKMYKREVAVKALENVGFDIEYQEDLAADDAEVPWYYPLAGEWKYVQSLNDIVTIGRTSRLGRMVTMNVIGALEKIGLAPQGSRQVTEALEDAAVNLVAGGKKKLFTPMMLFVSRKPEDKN
In words: Inhibition of Yarrowia lipolytica 24-sterol C-methyltransferase assessed as ergosterol-3-trimethylsilyl derivative level at 2 ug/mL after 48 hrs by GC-MS analysis relative to untreated control. Also noted: scale not given: the % may be the effect or the level left. The essentials: (§1)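 Whole-cell sterol profiling. Y. lipolytica at 50,000 CFU/mL was exposed to compounds added from ethanol for 48 ± 2 h at 28 °C, and the MIC/2 and/or MIC/4 wells were used. Cells were pelleted and PBS-washed, then saponified in 1 M NaOH at 70 °C for 1 h. Sterols were extracted into TBME with a cholesterol internal standard and silylated to TMS ethers. GC-MS full scan, with each sterol given as % of total integrated quantifier-ion area.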

Assay [2] addresses T1, Sterol 24-C-methyltransferase (Yarrowia lipolytica). In words: Inhibition of Yarrowia lipolytica 24-SMT assessed as dehydroergosterol-3-trimethylsilyl derivative at 8 ug/mL after 48 hrs by GC-MS analysis relative to untreated control. Also noted: scale not given: the % may be the effect or the level left. The gist of the method:
as §1

For assay [3] the target is unchanged. The experiment in a line: Inhibition of Yarrowia lipolytica 24-SMT assessed as 5-dehydroepisterol-3-trimethylsilyl derivative at 2 ug/mL after 48 hrs by GC-MS analysis relative to untreated control. The arrangement: scale not given: the % may be the effect or the level left. The essentials: as §1
The target is the same in assay [4]. In words: Inhibition of Yarrowia lipolytica 24-SMT assessed as cholesta-7,24-dien-3-trimethylsilyl derivative at 2 ug/mL after 48 hrs by GC-MS analysis relative to untreated control. Also noted: scale not given: the % may be the effect or the level left. The essentials: as §1
A further assay has as its system Yarrowia lipolytica. In words: Antimicrobial activity against Yarrowia lipolytica after 48 hrs. The class given is functional. The essentials:
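Broth dilution MIC per DIN 58940-84. Log-phase Y. lipolytica in yeast extract/peptone/glucose medium, counted against a 0.5 McFarland standard (A570) and seeded at 50,000 CFU/mL in 2 mL wells. Compounds added from ethanol; final concentrations 2 to 0.06125 µg/mL unless otherwise stated. Plates incubated 48 ± 2 h at 28 °C. MIC is the lowest concentration with no visible growth.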

Assay [5] deals with T1, Sterol 24-C-methyltransferase (Yarrowia lipolytica). The experiment in a line: Inhibition of Yarrowia lipolytica 24-SMT assessed as cholesta-7,24-dien-3-trimethylsilyl derivative at 8 ug/mL after 48 hrs by GC-MS analysis relative to untreated control. The arrangement: scale not given: the % may be the effect or the level left. The gist of the method: as §1
Assay [6] shares this target. The experiment in a line: Inhibition of Yarrowia lipolytica 24-SMT assessed as 5-dehydroepisterol-3-trimethylsilyl derivative at 8 ug/mL after 48 hrs by GC-MS analysis relative to untreated control. Also noted: scale not given: the % may be the effect or the level left. The gist of the method:
as §1

For assay [7] the target is unchanged. The experiment in a line: Inhibition of Yarrowia lipolytica 24-SMT assessed as dehydroergosterol-3-trimethylsilyl derivative at 2 ug/mL after 48 hrs by GC-MS analysis relative to untreated control. Also noted: scale not given: the % may be the effect or the level left. The essentials:
as §1

Assay [8] shares this target. The experiment in a line: Inhibition of Yarrowia lipolytica 24-SMT assessed as cholesta-5,7,24-trien-3-trimethylsilyl derivative at 8 ug/mL after 48 hrs by GC-MS analysis relative to untreated control. The arrangement: scale not given: the % may be the effect or the level left. The essentials:
as §1

The target is the same in assay [9]. In words: Inhibition of Yarrowia lipolytica 24-SMT assessed as cholesta-5,7,24-trien-3-trimethylsilyl derivative at 2 ug/mL after 48 hrs by GC-MS analysis relative to untreated control. The arrangement: scale not given: the % may be the effect or the level left. The gist of the method: as §1
Assay [10] has the same target. The experiment in a line: Inhibition of Yarrowia lipolytica 24-sterol C-methyltransferase assessed as ergosterol-3-trimethylsilyl derivative level at 0.06 ug/mL after 48 hrs by GC-MS analysis relative to untreated control. Also noted: scale not given: the % may be the effect or the level left. The essentials: as §1
Assay [11] has the same target. The experiment in a line: Inhibition of Yarrowia lipolytica 24-SMT assessed as 5-dehydroepisterol-3-trimethylsilyl derivative at 0.06 ug/mL after 48 hrs by GC-MS analysis relative to untreated control. The arrangement: scale not given: the % may be the effect or the level left. The essentials:
as §1

Assay [12] shares this target. In words: Inhibition of Yarrowia lipolytica 24-SMT assessed as cholesta-7,24-dien-3-trimethylsilyl derivative at 0.06 ug/mL after 48 hrs by GC-MS analysis relative to untreated control. Also noted: scale not given: the % may be the effect or the level left. The gist of the method: as §1
Assay [13] has the same target. In words: Inhibition of Yarrowia lipolytica 24-SMT assessed as dehydroergosterol-3-trimethylsilyl derivative at 0.06 ug/mL after 48 hrs by GC-MS analysis relative to untreated control. Also noted: scale not given: the % may be the effect or the level left. The essentials: as §1
Assay [14] has the same target. The experiment in a line: Inhibition of Yarrowia lipolytica 24-SMT assessed as cholesta-5,7,24-trien-3-trimethylsilyl derivative at 0.06 ug/mL after 48 hrs by GC-MS analysis relative to untreated control. The arrangement: scale not given: the % may be the effect or the level left. The essentials:
as §1

The target is the same in assay [15]. In words: Inhibition of Yarrowia lipolytica 24-SMT assessed as cholesta-5,7,24-trien-3-trimethylsilyl derivative at 0.2 ug/mL after 48 hrs by GC-MS analysis relative to untreated control. The arrangement: scale not given: the % may be the effect or the level left. The essentials: as §1
For assay [16] the target is unchanged. The experiment in a line: Inhibition of Yarrowia lipolytica 24-SMT assessed as dehydroergosterol-3-trimethylsilyl derivative at 0.2 ug/mL after 48 hrs by GC-MS analysis relative to untreated control. The arrangement: scale not given: the % may be the effect or the level left. The gist of the method:
as §1

The target is the same in assay [17]. In words: Inhibition of Yarrowia lipolytica 24-SMT assessed as 5-dehydroepisterol-3-trimethylsilyl derivative at 0.2 ug/mL after 48 hrs by GC-MS analysis relative to untreated control. The arrangement: scale not given: the % may be the effect or the level left. The essentials:
as §1

The target is the same in assay [18]. The experiment in a line: Inhibition of Yarrowia lipolytica 24-SMT assessed as ergosterol-3-trimethylsilyl derivative level at 0.2 ug/mL after 48 hrs by GC-MS analysis relative to untreated control. Also noted: scale not given: the % may be the effect or the level left. The essentials: as §1
For assay [19] the target is unchanged. In words: Inhibition of Yarrowia lipolytica 24-SMT assessed as cholesta-7,24-dien-3-trimethylsilyl derivative at 0.2 ug/mL after 48 hrs by GC-MS analysis relative to untreated control. Also noted: scale not given: the % may be the effect or the level left. The gist of the method:
as §1

For assay [20] the target is unchanged. In words: Inhibition of Yarrowia lipolytica 24-SMT assessed as lanosterol-3-trimethylsilyl derivative at 0.06 ug/mL after 48 hrs by GC-MS analysis relative to untreated control. Also noted: scale not given: the % may be the effect or the level left. The gist of the method: as §1
Assay [21] has the same target. The experiment in a line: Inhibition of Yarrowia lipolytica 24-SMT assessed as zymosterol-3-trimethylsilyl derivative level at 2 ug/mL after 48 hrs by GC-MS analysis relative to untreated control. Also noted: scale not given: the % may be the effect or the level left. The essentials: as §1
The target is the same in assay [22]. The experiment in a line: Inhibition of Yarrowia lipolytica 24-SMT assessed as cholesta-5,7,24-trien-3-trimethylsilyl derivative at 0.1 ug/mL after 48 hrs by GC-MS analysis relative to untreated control. Also noted: scale not given: the % may be the effect or the level left. The essentials: as §1
Assay [23] shares this target. The experiment in a line: Inhibition of Yarrowia lipolytica 24-SMT assessed as zymosterol-3-trimethylsilyl derivative level at 0.1 ug/mL after 48 hrs by GC-MS analysis relative to untreated control. Also noted: scale not given: the % may be the effect or the level left. The essentials: as §1
Assay [24] has the same target. The experiment in a line: Inhibition of Yarrowia lipolytica 24-SMT assessed as 5-dehydroepisterol-3-trimethylsilyl derivative at 0.1 ug/mL after 48 hrs by GC-MS analysis relative to untreated control. Also noted: scale not given: the % may be the effect or the level left. The gist of the method: as §1
Assay [25] has the same target. In words: Inhibition of Yarrowia lipolytica 24-SMT assessed as dehydroergosterol-3-trimethylsilyl derivative at 0.1 ug/mL after 48 hrs by GC-MS analysis relative to untreated control. The arrangement: scale not given: the % may be the effect or the level left. The gist of the method: as §1

Structures are written as SMILES. Converted amounts (≈) assume the structure as drawn.

On to `C[C@H](CNCCCN(C)C)[C@H]1CC[C@H]2C3=CC[C@H]4C[C@@H](O)CC[C@]4(C)[C@H]3CC[C@]12C`, for which the Activity in assay [1] was determined as 2.7%; in assay [2], 27.2%; in assay [3] it was 3.3%; in assay [4], 2%; in assay [5] it was 5.1%; in assay [6], 2.3%. Besides, the Activity is 66.4% in assay [7], 65.4% in assay [8] and 25.6% in [9]. The MIC (usually the lowest concentration found to suppress growth) against Yarrowia lipolytica is greater than 2 µg/mL.

On to `CCCNCC[C@@H](C)[C@H]1CC[C@H]2C3=CC[C@H]4C[C@@H](O)CC[C@]4(C)[C@H]3CC[C@]12C`, for which the Activity in [10] is 5%; in assay [11], 2.9%; in assay [12], 5.4%; in assay [13] it was 25.9%; in [14], 60.8%. This compound gave an MIC in the assay with Yarrowia lipolytica of 0.25 µg/mL (≈ 0.645 µM).

For the compound `CCCC[S+](C)C[C@@H](C)[C@H]1CC[C@H]2C3=CC[C@H]4C[C@@H](O)CC[C@]4(C)[C@H]3CC[C@]12C.[I-]` (mixture of isomers), the Activity was 1% in [3], 3.5% in assay [4], 7.8% in assay [7] and 87.5% in assay [9]. The MIC against Yarrowia lipolytica is greater than 2 µg/mL.

Take `CCNC[C@@H](C)[C@H]1CC[C@H]2C3=CC[C@H]4C[C@@H](O)CC[C@]4(C)[C@H]3CC[C@]12C`: the Activity in [15] was found to be 25.5%; in assay [16] it was 64.7%; in assay [17], 2.8%; in assay [18] it was 3.4%; in assay [19], 3.6%. In addition, the MIC against Yarrowia lipolytica came out at 2 µg/mL (≈ 5.56 µM).

For the compound `C[C@H](/C=C/c1cc[n+](C)cc1)[C@H]1CCC2C3=CCC4C[C@@H](O)CC[C@]4(C)C3CC[C@@]21C.[I-]` (stereo partly drawn), the Activity in assay [20] came out at 0.2%; in assay [10], 11.8%; in assay [11], 1.8%; in assay [13], 67.9%; in [14], 18.3%. The compound further displayed an MIC with Yarrowia lipolytica of 0.5 µg/mL.

In the case of `CNC[C@@H](C)[C@H]1CC[C@H]2C3=CC[C@H]4C[C@@H](O)CC[C@]4(C)[C@H]3CC[C@]12C`, the Activity in assay [3] turned out to be 2.6%; in [7], 55.4%; in assay [21] it was 1.6%; in assay [9], 40.4%. Besides, the MIC with Yarrowia lipolytica was greater than 2 µg/mL.

`CCCNC[C@@H](C)[C@H]1CC[C@H]2C3=CC[C@H]4C[C@@H](O)CC[C@]4(C)[C@H]3CC[C@]12C`: the Activity in assay [22] was determined as 48.5%; in [23] it was 0.5%; in assay [24] it was 3.7%; in [25], 47.3%. Further, in the assay with Yarrowia lipolytica, the MIC is 0.25 µg/mL (≈ 0.669 µM).

The record behind these values is ChEMBL document CHEMBL1152672, “Side chain azasteroids and thiasteroids as sterol methyltransferase inhibitors in ergosterol biosynthesis” (2009).
